An excerpt weighted towards active compounds, which were near 1.7% of everything screened.
PLCg1 inh: blocks human PLC-gamma1 enzyme activity | purified PLC-gamma1, fluorogenic substrate, fluorescence | inhibition, % at 12.2 µM | 370,000 compounds, 0.84% hits
PLCb3 inh: blocks human PLC-beta3 enzyme activity; Q01970; Purified PLC-beta3, fluorogenic substrate, fluorescence; inhibition, % at 12.2 µM; 370,000 compounds, 0.18% hits; AID 720704; in the data active = inhibition above about 11%;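 note: 0% = median of compound wells on plate and 100% = full blocker control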
Rpn11 inh: Rpn11 (human) deubiquitinase inhibition; AID 588493; O00487; inhibition, % at 20 µM; 360,000 compounds, 0.59% hits; human 26S proteasome, Ub4-pepOG fluorescence polarization; 20S core pre-blocked with epoxomicin;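 active = inhibition at 20 µM, scaled to each plate's controls, above about 33%, limit read from the data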
Target sequence (O00487 whole entry, looked up): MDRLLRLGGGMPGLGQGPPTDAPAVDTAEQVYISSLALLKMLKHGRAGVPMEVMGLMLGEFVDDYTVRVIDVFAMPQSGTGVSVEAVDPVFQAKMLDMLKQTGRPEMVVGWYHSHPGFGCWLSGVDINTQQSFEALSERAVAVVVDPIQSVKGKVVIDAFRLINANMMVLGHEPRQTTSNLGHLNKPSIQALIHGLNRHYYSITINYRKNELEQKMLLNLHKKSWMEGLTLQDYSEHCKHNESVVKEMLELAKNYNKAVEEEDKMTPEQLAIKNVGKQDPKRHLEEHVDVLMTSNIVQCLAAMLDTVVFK
UCH37 inh: human UCH37 deubiquitinating enzyme inhibition | 330,000 compounds, 0.33% hits | Q9Y5K5 | AID 588478 | purified proteasome/UCH37, Ub-AMC cleavage fluorescence | inhibition, % (concentration not given with the values);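 active = mean inhibition over replicate wells above about 20%, limit read from the data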;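 note: 0% = compound-free wells with enzyme and 100% = wells lacking proteasome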
Target sequence (Q9Y5K5 whole entry, looked up): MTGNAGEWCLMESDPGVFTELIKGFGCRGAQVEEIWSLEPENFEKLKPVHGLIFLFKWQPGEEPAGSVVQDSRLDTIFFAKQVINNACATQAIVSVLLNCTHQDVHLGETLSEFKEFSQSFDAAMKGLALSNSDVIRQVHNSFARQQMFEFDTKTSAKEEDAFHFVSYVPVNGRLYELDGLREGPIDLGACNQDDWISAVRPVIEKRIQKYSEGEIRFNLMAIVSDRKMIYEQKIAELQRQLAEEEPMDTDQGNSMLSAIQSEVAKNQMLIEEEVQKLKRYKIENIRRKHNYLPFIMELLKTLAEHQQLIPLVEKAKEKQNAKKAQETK
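Material: Human UCH37 enzyme supplied as purified proteasome complex | Schedule: 30 min compound-proteasome preincubation then 25 min substrate reaction, room temperature | Detection: AMC fluorescence from Ub-AMC cleavage, excitation 355 nm, emission 460 nm | Benchmarks: Wells without proteasome as full block, compound-free enzyme plus substrate as uninhibited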
PLCgamma1 ctr: PLC-gamma1 inhibition, counter-screen for PLC-beta3 hits | purified PLC-gamma1, fluorogenic substrate, fluorescence | 3,300 compounds, 3.1% hits | inhibition, % at 12.3 µM | shares compounds with PLCg1 inh
PLCb3 confirm: confirmation of human PLC-beta3 inhibitors. shares compounds with PLCg1 inh. purified PLC-beta3, fluorogenic substrate fluorescence. inhibition, % at 12.3 µM. 3,300 compounds, 1% hits. AID 743261; in the data active = inhibition above about 11%
Starred values were filed as active, the others as inactive; x = no result shown. Cut-off read from the data, not from the text of the source, unless noted: active = inhibition above about 9.5%; inactive = the rest.

SMILES | PLCg1 inh | PLCb3 inh | Rpn11 inh | UCH37 inh | PLCgamma1 ctr | PLCb3 confirm
Cc1cccc([C@H](NC(=O)OC(C)(C)C)C(=O)OC(C)(C)C)c1 | -2 | -3 | -2 | 2 | x | x
O=c1c(Cl)c(NCC2CCCO2)cnn1C12CC3CC(CC(C3)C1)C2 (stereo not drawn) | 12* | -1 | -2 | 8 | -7 | -2
Fc1ccccc1-c1nc(-c2ccncc2)no1 | -1 | -3 | 2 | x | x | x
CC(=NNC(=O)CNC(=O)C(c1ccccc1)c1ccccc1)c1ccc(C)cc1 | x | x | x | 0 | x | x
COc1ccc(C=NNC(=S)Nc2ccccc2)cc1COc1cccc(C)c1C | x | x | x | 0 | x | x
COC(=O)C(C(=O)OC)[C@H]1C=C[C@@H](C(=O)NS(=O)(=O)c2ccc(C)cc2)N(C(C)=O)C1 | 81* | 0 | x | x | 76* | -4
Cc1ccc2nc(SCC(=O)NN=Cc3ccc(C(=O)O)cc3)cc(C)c2c1 | x | x | x | 1 | x | x
Cc1ccc(NC(=O)CN(C)C(=O)c2ccc(S(=O)(=O)N(C)c3ccccc3)cc2)cc1 | 11* | -2 | 2 | -1 | -2 | 0
CC(=NOC(=O)c1ccc(C(F)(F)F)cc1)c1oc(C)nc1C | x | x | x | 5 | x | x
CCCC(=NNC(=O)c1ccc(OC)c(OC)c1)c1ccccc1 | x | x | x | 0 | x | x
CCS(=O)(=O)c1nc(S(=O)(=O)c2ccc(C)cc2)c(NCCCN2CCCC2=O)s1 | 3 | -4 | -3 | 3 | x | x
O=C(C[C@H]1C[C@H](C(=O)N2CCOCC2)[C@@]2(CCC3CCCC3)c3[nH]c4cc(-c5ccco5)ccc4c3CCN2C1=O)NCc1cccc(C(F)(F)F)c1 | -204 | -378 | 36 | -13 | x | x
O=C(Nc1ccc(F)cc1)Nc1nnc(COc2ccccc2F)s1 | 11* | 6 | 1 | 4 | -5 | -4
CCNC(=S)NN=C1CCC(C(C)(C)C)CC1 (stereo not drawn) | 13* | -1 | -3 | 6 | -7 | -5
CN1CCN(CC(=O)Nc2c(C(=O)C3CC3)oc3ccccc23)CC1 | 11* | 5 | -4 | 2 | -4 | -1
CN(C)N1C(=O)CC(NNC(=O)c2ccncc2)C1=O (stereo not drawn) | 10* | 3 | -2 | 0 | -6 | 2
CC1CCCCC1N=CC1=C(O)CC(C)(C)CC1=O (stereo not drawn) | 11* | 10 | -8 | -3 | -4 | -2
Cc1cccc(Oc2cc(NC(=O)Cn3cnc([N+](=O)[O-])n3)cc([N+](=O)[O-])c2)c1 | 11* | 5 | 7 | 6 | 5 | 2
COc1ccc(C=NN2CCN(C)CC2)cc1OC | x | x | x | -1 | x | x
Cc1cc(C=NNC(=O)C(=O)NCc2ccccn2)c(C)n1-c1ccccc1 | x | x | x | 8 | x | x
COc1ccc(NC(=S)N(CCN2CCOCC2)C2CCN(C(C)=O)CC2)cc1Cl | 7 | -3 | -2 | 1 | x | x
O=C(Nc1nnc(COc2ccccc2F)s1)Nc1ccccc1F | 3 | -8 | 0 | 2 | x | x
CCOc1ccc(N2C(=O)CC(S/C(N)=N/N=C/c3cccs3)C2=O)cc1 (stereo not drawn) | 10* | 5 | 0 | x | 3 | 6
O=C(O)CCCCCN1C(=O)/C(=C\c2ccc(-c3ccc(Cl)cc3)o2)SC1=S | 3 | -8 | x | 14 | x | x
COc1ccccc1C=NNC(=O)c1ccc(N(C)S(=O)(=O)c2ccccc2)cc1 | x | x | x | 3 | x | x
SMILES | PLCg1 inh | PLCb3 inh | Rpn11 inh | UCH37 inh | PLCgamma1 ctr | PLCb3 confirm
CN1CCCN(S(=O)(=O)c2ccccc2)c2nc3ccccc3nc21 | -69 | -154 | 10 | -25 | x | x
Cc1ccccc1CN1CCN(CC(=O)NCCCN2CCN(c3ccc(F)cc3)CC2)C1=O | 9.6* | 13* | 3 | 0 | -2 | -3
Cc1noc(C)c1C(=O)OCC(=O)c1c[nH]c2ccccc12 | -7 | -5 | 7 | 2 | x | x
Cn1c(=O)[nH]c(=O)c2c1ncn2CCN1CCOCC1 | 5 | 11* | -3 | 2 | -4 | -4
CCOC(=O)C1(CC2CC2)CCN(S(=O)(=O)C[C@]23CC[C@H](CC2=O)C3(C)C)CC1 | 12* | 5 | 2 | 6 | -1 | 2
O=C(OCc1ccccc1C(F)(F)F)c1cc([N+](=O)[O-])ccc1N1CCOCC1 | 10* | 3 | -4 | 4 | -1 | 2
COc1cccc(N=Nc2c(N)[nH][nH]c2=O)c1 | 3 | 3 | 2 | 16 | x | x
CCC1CCCCN1C(=O)N[C@@H](CCSC)C(=O)OC (stereo partly drawn) | -1 | 3 | -5 | 0 | x | x
Nc1ncnc2c1ncn2C1OC(COP(=O)(O)O)C(O)C1O (stereo not drawn) | 41* | 1 | 0 | -1 | 55* | 1
CN(Cc1ccccc1)C(=O)c1cccc(NC(=O)Cc2ccc(NC(=O)C3CCCN(C(=O)c4ccccc4)C3)cc2)c1 (stereo not drawn) | 12* | 5 | 5 | 2 | -3 | 0
Cc1cc(C)cc(-n2c(C)cc(C=NNC(=O)CSc3ncccn3)c2C)c1 | x | x | x | 2 | x | x
NC(N)=NN=Cc1ccc(OCc2ccccc2)c(OCc2ccccc2)c1 | x | x | x | 2 | x | x
CC(C)CC(=O)Nc1cccc(NC(=O)CC(C)C)n1 | 10* | -3 | -1 | -1 | -8 | -7
O=C(Oc1ccc([N+](=O)[O-])cc1)C1CC(=O)N(c2ccc3c(c2)OCCO3)C1 (stereo not drawn) | 13* | 1 | -7 | 7 | -3 | -1
Cc1nnc(N/N=C/c2cccc(C(F)(F)F)c2)n1N | 13* | 11 | 0 | x | -3 | 0
O=S(=O)(NN=Cc1cn(-c2ccccc2)nc1-c1ccccc1)c1ccccc1 | x | x | x | 0 | x | x
O=C(C[C@@H]1C/C=C\C[C@@H](Cc2ccc(F)cc2)C(=O)OC[C@H]2CCCN2C1=O)NCCO | 0 | -3 | -1 | 0 | x | x
Cc1ccc(CN2CCC[C@]3(N[C@H](c4ccc(C)cc4)[C@@H]4C(=O)N(Cc5ccccc5)C(=O)[C@@H]43)C2=O)cc1 | 9.9* | 8 | -17 | x | -2 | 1
C=CCNC(=S)N/N=C/c1ccc(OCc2ccccc2Cl)cc1 | 10* | -1 | -1 | x | -5 | -9
Cc1ccc(-c2c[n+](CC(=O)Nc3ccccc3C)c3n2CCC3)cc1 | 9.8* | -5 | 2 | 4 | -1 | 2
O=C(Cn1c2[n+](c3ccc(C(F)(F)F)cc31)CCCCC2)Nc1ccccc1 | -1 | -1 | -9 | 7 | x | x
CSc1ncccc1C(=O)NC1CCCc2c1cnn2-c1ccc(C)c(C)c1 (stereo not drawn) | 11* | -8 | -1 | 0 | 2 | 0
Cc1nc2ccccn2c1C(=O)NN=Cc1cc(C)n(-c2ccc(Br)cc2)c1C | x | x | x | -7 | x | x
CCCCNc1ncnc2c1cnn2-c1ccc(C)cc1C | 11* | 10 | 1 | 5 | -5 | 0
O=[N+]([O-])c1cc(Br)c2c(c1)CCN2 | 3 | 13* | -1 | x | -6 | -1
SMILES | PLCg1 inh | PLCb3 inh | Rpn11 inh | UCH37 inh | PLCgamma1 ctr | PLCb3 confirm
CCCCn1cnc2c1c(=O)[nH]c(=O)n2CCCC | 7 | 11* | -8 | -3 | -4 | 7
O=C(NC1CCCCCC1)C1CCN(S(=O)(=O)c2cnc[nH]2)CC1 | -2 | 2 | -2 | -2 | x | x
CCOc1ccccc1NC(=O)Cn1c(=O)c(OCC)nc2cnccc21 | x | x | -2 | 6 | x | x
CC12CCC(C(=O)Nc3ccc(SC(F)F)cc3)(CC1=O)C2(C)C (stereo not drawn) | 9.8* | 10 | -6 | 7 | -2 | 1
COc1ccccc1NC(=O)COc1ccc(C=NNC(=O)c2cccnc2)cc1 | x | x | x | -3 | x | x
CCCCn1c(-c2nonc2NC(=O)c2ccccc2Cl)nc2ccccc21 | 12* | -4 | -5 | -12 | -10 | -7

From PubChem BioAssay
